Results from ChEMBL document CHEMBL4004806, “Cyclocurcumin, an Antivasoconstrictive Constituent of Curcuma longa (Turmeric)” (J Nat Prod, 2017).

Key:
[1] = target: T1, Voltage-gated L-type calcium channel (Rattus norvegicus, UniProt P22002+Q02485+P27732); assay: Inhibition of L-type calcium channel in Sprague-Dawley rat aortic rings assessed as reduction in phenylephrine-induced vasoconstriction at 25 uM preincubated with aortic rings followed by phenylephrine addition
How it was run: (§1)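 Rat aortic rings in organ baths of Krebs-Ringer (pH 7.4, 95% O2/5% CO2, 37 °C) pretreated with compound. Contraction was then started by cumulative phenylephrine, serotonin or 60 mM K+. Isometric tension recorded by force transducer and expressed as percent of a prior 90 mM K+ contraction. Mean ± SEM, ≥3 independent experiments, ANOVA/Duncan or t test.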

[2] = target: T1, Voltage-gated L-type calcium channel; assay: Irreversible inhibition of 5-HT activated L-type calcium channel-mediated vasoconstriction in Sprague-Dawley rat aortic rings at 15 uM preincubated with aortic rings followed by 5-HT addition and subsequent compound wash out measured after 4 hrs
How it was run: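 Rat aortic rings in organ baths of Krebs-Ringer solution (pH 7.4, 37 °C, gassed with 95% O2/5% CO2). Rings were pretreated with compound, then contracted with 5-HT (reading I). Buffer was washed out, and 5-HT contraction was re-measured 4 h later (reading II). Isometric tension was recorded and expressed as percent of the 90 mM K+ contraction. Mean ± SEM, ≥3 independent experiments.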

[3] = target: T1, Voltage-gated L-type calcium channel; assay: Inhibition of 60 mM K+ activated L-type calcium channel-mediated vasoconstriction in Sprague-Dawley rat aortic rings preincubated followed by 60 mM K+ addition; how it was run: as §1
Aorta [4] = assay: Cytotoxicity against Sprague-Dawley rat aortic rings assessed as non-specific tissue damage at 5 to 25 uM after 30 mins by LDH release assay; format: tissue-based; details: 0.5 h
How it was run: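 Aortic rings exposed to compound for 30 min, then medium aliquots collected. Aliquot incubated in Tris-EDTA-NADH buffer (0.17 mM β-NADH, pH 7.4) for 10 min at 37 °C. Prewarmed 14 mM pyruvate added, and the fall in A340 was followed for 1 min as LDH activity. Mean ± SEM, ≥3 independent experiments.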

[5] = target: T1, Voltage-gated L-type calcium channel; assay: Inhibition of L-type calcium channel in Sprague-Dawley rat aortic rings assessed as reduction in phenylephrine-induced vasoconstriction preincubated with aortic rings followed by phenylephrine addition; how it was run: as §1
[6] = target: T1, Voltage-gated L-type calcium channel; assay: Inhibition of L-type calcium channel in Sprague-Dawley rat aortic rings assessed as reduction in 5-HT-induced vasoconstriction at 5 to 25 uM preincubated with aortic rings followed by 5-HT addition; how it was run: as §1
[7] = target: T1, Voltage-gated L-type calcium channel; assay: Inhibition of L-type calcium channel in endothelium-denuded Sprague-Dawley rat aortic rings assessed as reduction in 5-HT-induced vasoconstriction at 5 to 25 uM preincubated with aortic rings followed by 5-HT addition; how it was run: as §1
[8] = target: T1, Voltage-gated L-type calcium channel; assay: Inhibition of L-type calcium channel in Sprague-Dawley rat primary VSMC assessed as reduction in 5-HT-induced MLC phosphorylation preincubated for 30 mins followed by 5-HT addition measured after 10 mins by Western blot method
How it was run: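 Primary VSMCs were released from rat aorta with collagenase and elastase. Cells pretreated with compound for 30 min, then stimulated with 10−5 M serotonin for 10 min. Lysed in RIPA with protease/phosphatase inhibitors, and pMLC and total MLC detected by SDS-PAGE Western blot with chemiluminescent imaging. Mean ± SEM, ≥3 experiments.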

[9] = target: T1, Voltage-gated L-type calcium channel; assay: Inhibition of L-type calcium channel in Sprague-Dawley rat primary VSMC assessed as reduction in 5-HT-induced calcium influx preincubated for 30 mins followed by 5-HT addition by Fura-2-AM dye based confocal microscopic method
How it was run: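 Enzymatically isolated rat aortic VSMCs on coverslips pretreated with compound for 30 min. Cells loaded 60 min with 1 μM fura-2/AM in PSS (pH 7.4) with 1% BSA, then superfused with PSS at 2 mL/min at 33 °C. Serotonin-evoked calcium rise imaged by 40× oil-objective fluorescence microscopy. Mean ± SEM, ≥3 experiments.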

[10] = target: T1, Voltage-gated L-type calcium channel; assay: Inhibition of L-type calcium channel in Sprague-Dawley rat aortic rings assessed as reduction in Bay K8644-induced vasoconstriction preincubated with aortic rings followed by Bay K8644 addition
How it was run: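 Aortic rings in organ baths (37 °C, 95% O2/5% CO2) pretreated with compound. Contraction was elicited by Bay K8644 (10−6 M) in 15 mM K+ buffer, pH 7.4, containing 0.026 mM EDTA. Tension expressed as percent of a prior 90 mM K+ response. Mean ± SEM, ≥3 independent experiments.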

[11] = target: T1, Voltage-gated L-type calcium channel; assay: Reversible inhibition of 5-HT activated L-type calcium channel-mediated vasoconstriction in Sprague-Dawley rat aortic rings at 25 uM preincubated with aortic rings followed by 5-HT addition and subsequent compound wash out measured after 4 hrs
How it was run: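 Organ-bath aortic rings (Krebs-Ringer, 37 °C) treated with compound, and a 5-HT contraction recorded. Buffer was washed out and the 5-HT contraction measured again 4 h later. Tension expressed relative to a 90 mM K+ response. Mean ± SEM, ≥3 independent experiments.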

Aorta [12] = assay: Cytotoxicity against Sprague-Dawley rat aortic rings assessed as non-specific tissue damage after 24 hrs by TUNEL assay; format: tissue-based
How it was run: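 Aortic rings kept in MEM with 100 U/mL penicillin and 100 μg/mL streptomycin, exposed to compound or vehicle for 24 h at 37 °C in 95% air/5% CO2. Sections quenched with 0.3% H2O2, digested with 20 μg/mL Proteinase K, TdT-labelled with digoxigenin-dUTP for 1 h at 37 °C. Detection by HRP anti-digoxigenin (30 min, room temperature) and DAB, hematoxylin counterstain. Mean ± SEM, ≥3 independent experiments.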

Structure (SMILES): COc1cc(/C=C/C(=O)CC(=O)/C=C/c2ccc(O)cc2)ccc1O
- inhibition (INH) [1]: Active

Structure (SMILES): C[As](O)O
- inhibition (INH) [2]: Active

Structure (SMILES): COc1cc(/C=C/C2=CC(=O)CC(c3ccc(O)c(OC)c3)O2)ccc1O (configuration not stated)
- IC50 [3]: 18.5 µM
- inhibition (INH) ([3]; rat): Dose-dependent effect
- Activity (Aorta [4]): Non-Toxic
- inhibition (INH) [1]: Active
- IC50 [5]: 14.9 µM
- pA2 [5]: 5.2
- inhibition (INH) ([5]; rat): Dose-dependent effect
- inhibition (INH) [6]: Active
- inhibition (INH) [7]: Active
- inhibition (INH) [8]: Active
- inhibition (INH) [9]: Dose-dependent effect
- IC50 [10]: 13.5 µM
- inhibition (INH) [11]: Active
- Activity (Aorta [12]): Non-Toxic

Structure (SMILES): COc1cc(/C=C/C(=O)CC(=O)/C=C/c2ccc(O)c(OC)c2)ccc1O [CURCUMIN]
- IC50 [5]: > 100 µM
